From ChEMBL document CHEMBL3774312, “5-Substituted 3-isopropyl-7-[4-(2-pyridyl)benzyl]amino-1(2)H-pyrazolo[4,3-d]pyrimidines with anti-proliferative activity as potent and selective inhibitors of cyclin-dependent kinases” (Eur J Med Chem, 2016)
Active and inactive are the calls of the source. No cut-off for these calls is given here.

Experiments:
[1] = biological target: Cyclin-dependent kinase 2/cyclin E1 (Homo sapiens, UniProt P24941); test: Inhibition of CDK2/Cyclin E (unknown origin) expressed in sf9 cells using histone H1 as substrate in presence of [gamma33P]-ATP; format: cell-based
[2] = test system: K562; test: Cytotoxicity against human K562 cells assessed as reduction in cell viability after 72 hrs by calcein AM staining based fluorescence assay; format: functional; details: K562, 72 h
Procedure, shortened: (§1)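 Cells were grown in DMEM with 10% FBS, penicillin and streptomycin at 37 °C in 5% CO2. Three doses were tested in triplicate for 72 h.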

[3] = test system: MCF7; test: Cytotoxicity against human MCF7 cells assessed as reduction in cell viability after 72 hrs by calcein AM staining based fluorescence assay; format: functional; details: for IC50: MCF7, 72 h; procedure, shortened: as §1
[4] = Cytotoxicity against human G361 cells assessed as reduction in cell viability after 72 hrs by calcein AM staining based fluorescence assay; format: functional; details: G-361, 72 h; procedure, shortened: as §1
[5] = (§2) Cytotoxicity against human HCT116 cells assessed as reduction in cell viability after 72 hrs by calcein AM staining based fluorescence assay; format: functional; details: HCT-116, 72 h
Procedure, shortened: (§3)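 Cells were grown in DMEM with 10% FBS, penicillin and streptomycin at 37 °C in 5% CO2. Three doses were tested in triplicate for 72 h. Live cells were read by Calcein AM fluorescence at 485/538 nm.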

[6] = test system: HCT-116; test: as §2; format: functional; procedure, shortened: as §3
[7] = test system: MCF7; test: Cell cycle arrest in BrdU pulse-labelled human MCF7 cells assessed as accumulation at subG1 phase at 2500 to 20000 nM after 24 hrs by propidium iodide staining based flow cytometry; format: functional
[8] = test system: MCF7; test: Cell cycle arrest in BrdU pulse-labelled human MCF7 cells assessed as accumulation at late S phase at 2500 to 20000 nM after 24 hrs by propidium iodide staining based flow cytometry; format: functional
[9] = test system: MCF7; test: Cell cycle arrest in BrdU pulse-labelled human MCF7 cells assessed as accumulation at late G2/M phase at 2500 to 20000 nM after 24 hrs by propidium iodide staining based flow cytometry; format: functional
[10] = test system: MCF7; test: Cell cycle arrest in BrdU pulse-labelled human MCF7 cells assessed as decrease in cell at S phase at 2500 to 20000 nM after 24 hrs by propidium iodide staining based flow cytometry; format: functional
[11] = biological target: Cyclin-dependent kinase 5 (Homo sapiens, UniProt Q00535); test: Inhibition of CDK5 (unknown origin) using histone H1 as substrate in presence of [gamma33P]-ATP
Chain of Cyclin-dependent kinase 5 (Q00535 whole entry): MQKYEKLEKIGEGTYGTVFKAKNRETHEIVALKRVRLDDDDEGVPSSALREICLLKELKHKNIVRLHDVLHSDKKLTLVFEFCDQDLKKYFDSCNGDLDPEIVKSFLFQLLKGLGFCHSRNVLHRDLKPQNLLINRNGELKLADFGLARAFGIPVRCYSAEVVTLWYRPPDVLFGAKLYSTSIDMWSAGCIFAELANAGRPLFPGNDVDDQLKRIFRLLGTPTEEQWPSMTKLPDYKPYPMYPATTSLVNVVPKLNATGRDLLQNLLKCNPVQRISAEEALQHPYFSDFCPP

[12] = test system: G-361; test: Induction of apoptosis in human G361 cells assessed as caspase3 activation using Ac-DEVD-AMC as substrate at IC50 preincubated for 24 hrs followed by substrate addition measured after 3 hrs by fluorescence assay; format: functional, cell-based
[13] = test system: G-361; test: Induction of apoptosis in human G361 cells assessed as caspase3 activation using Ac-DEVD-AMC as substrate at 5 times IC50 preincubated for 24 hrs followed by substrate addition measured after 3 hrs by fluorescence assay; format: functional, cell-based
[14] = test system: G-361; test: Induction of apoptosis in human G361 cells assessed as caspase7 activation using Ac-DEVD-AMC as substrate at IC50 preincubated for 24 hrs followed by substrate addition measured after 3 hrs by fluorescence assay; format: functional, cell-based
[15] = test system: G-361; test: Induction of apoptosis in human G361 cells assessed as caspase7 activation using Ac-DEVD-AMC as substrate at 5 times IC50 preincubated for 24 hrs followed by substrate addition measured after 3 hrs by fluorescence assay; format: functional, cell-based
[16] = biological target: Cyclin-dependent kinase 2 (Homo sapiens) (UniProt P24941); test: Inhibition of CDK2 in human G361 cells assessed as reduction in phosphorylation of RNA polymerase 2 at C-terminus at 1.5 to 15 uM incubated for 24 hrs by immunoblotting analysis; format: cell-based; details: G-361
Procedure, shortened: (§4)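 Treated G361 cells were lysed in Laemmli buffer, run on SDS-PAGE and blotted to nitrocellulose. Blots were probed overnight with antibodies to RNA polymerase II phosphorylated at S5 and S2, and to total RNA polymerase II (ARNA-3). Peroxidase secondaries were then applied and signal was detected by ECL with a CCD camera.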

[17] = biological target: Cyclin-dependent kinase 2 (Homo sapiens) (UniProt P24941); test: Inhibition of CDK2 in human G361 cells assessed as reduction in phosphorylation of RNA polymerase 2 at C-terminus at 15 uM incubated for 0.5 to 24 hrs by immunoblotting analysis; format: cell-based; details: G-361; procedure, shortened: as §4
[18] = biological target: Cyclin-dependent kinase 2 (Homo sapiens) (UniProt P24941); test: Inhibition of CDK2 in human G361 cells assessed as reduction in phosphorylation of RNA polymerase 2 at C-terminus at 1 uM incubated for 0.5 to 24 hrs by immunoblotting analysis; format: cell-based; details: G-361; procedure, shortened: as §4
[19] = biological target: Cyclin-dependent kinase 2 (Homo sapiens) (UniProt P24941); test: Inhibition of CDK2 in human G361 cells assessed as reduction in phosphorylation of RNA polymerase 2 at C-terminus at 2.4 to 24 uM incubated for 24 hrs by immunoblotting analysis; format: cell-based; details: G-361; procedure, shortened: as §4
[20] = biological target: Cyclin-dependent kinase 2 (Homo sapiens) (UniProt P24941); test: Inhibition of CDK2 in human G361 cells assessed as reduction in phosphorylation of RNA polymerase 2 at C-terminus at 0.075 to 0.75 uM incubated for 24 hrs by immunoblotting analysis; format: cell-based; details: G-361; procedure, shortened: as §4
[21] = biological target: Cyclin-dependent kinase 2 (Homo sapiens) (UniProt P24941); test: Inhibition of CDK2 in human G361 cells assessed as reduction in phosphorylation of RNA polymerase 2 at C-terminus at 0.75 uM incubated for 0.5 to 24 hrs by immunoblotting analysis; format: cell-based; details: G-361; procedure, shortened: as §4

IC50 [1] [nM]	Structure (SMILES)	IC50 [2] [nM]	IC50 [3] [nM]	IC50 [4] [nM]	IC50 [5] [nM]	further results
467	CC(C)c1n[nH]c2c(NCc3ccc(-c4ccccn4)cc3)nc(NCCN(C)C)nc12	125	225	640	390	–
1480	COc1ccc(CNc2nc(NCc3ccc(-c4ccccn4)cc3)c3[nH]nc(C(C)C)c3n2)cc1	3950	5300	7490	17400	Activity [3]: Dose-dependent effect; Activity [6]: Dose-dependent effect; Activity [7]: Active; Activity [8]: Active; Activity [9]: Active; Activity [10]: Active
1450	CC(C)c1n[nH]c2c(NCc3ccc(-c4ccccn4)cc3)nc(NCc3ccc(-c4ccccn4)cc3)nc12	2540	2380	3610	7320	IC50 [11]: 3600 nM
70	CC(C)c1n[nH]c2c(NCc3ccc(-c4ccccn4)cc3)nc(S(C)(=O)=O)nc12	640	460	793	1140	–
50	CC(C)c1n[nH]c2c(NCc3ccc(-c4ccccn4)cc3)nc(N3CCNCC3)nc12	17	21	64	88	–
96	CC(C)c1n[nH]c2c(NCc3ccc(-c4ccccn4)cc3)nc(N[C@H]3CC[C@H](N)CC3)nc12	593	474	745	720	Activity [12]: Active; Activity [13]: Active; Activity [14]: Active; Activity [15]: Active; inhibition [16]: Active; inhibition [17]: Active
18	CC(C)c1n[nH]c2c(NCc3ccc(-c4ccccn4)cc3)nc(N3CCOCC3)nc12	110	163	197	270	Activity [12]: inactive; Activity [13]: Active; Activity [14]: inactive; Activity [15]: Active; inhibition [18]: Active
46	CC(C)c1n[nH]c2c(NCc3ccc(-c4ccccn4)cc3)nc(N[C@@H]3CCCC[C@H]3N)nc12 (relative stereo)	175	295	477	427	IC50 [11]: 44 nM
61	CC(C)c1n[nH]c2c(NCc3ccc(-c4ccccn4)cc3)nc(N3CCSCC3)nc12	589	530	873	940	–
–	CC[C@H](CO)Nc1nc(NCc2ccccc2)c2[nH]nc(C(C)C)c2n1	–	–	–	–	inhibition [19]: Active
9	CC(C)c1n[nH]c2c(NCc3ccc(-c4ccccn4)cc3)nc(NCC(C)(C)O)nc12	29	24	48	85	Activity [12]: Active; Activity [13]: Active; Activity [14]: Active; Activity [15]: Active; inhibition [20]: Active; inhibition [21]: Active
